Sampled rows, rich in hits. Any-hit rate of the full collection: about 27%.
CYP2C19 act: increases human CYP2C19 enzyme activity; P33261; AID 1025; 96,000 tested, under 10 active; recombinant CYP2C19, luciferin-H EGE luminescence; stronger effect = higher value; 0 = fully inhibited enzyme, 1 = untreated enzyme; activation factor at 5 µM;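 active = activation factor of at least 2 at 5 µM in the primary screen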;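 also: 0 = wells with 2.5 mM tranylcypromine and 1 = vehicle-only wells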
CYP2C9 activ: activators of human CYP2C9 | 96,000 tested, 1.4% active | activation factor at 5 µM | P11712 | recombinant CYP2C9, luciferin-H conversion, luminescence; stronger effect = higher value; factor 1 = untreated enzyme, 0 = blocked | AID 1024;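 active = activation factor of 2 or more for CYP2C9 at a 5 µM dose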;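 also: 0 = sulfaphenazole-blocked wells and 1 = vehicle-only wells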
Target sequence (P11712 whole entry, looked up): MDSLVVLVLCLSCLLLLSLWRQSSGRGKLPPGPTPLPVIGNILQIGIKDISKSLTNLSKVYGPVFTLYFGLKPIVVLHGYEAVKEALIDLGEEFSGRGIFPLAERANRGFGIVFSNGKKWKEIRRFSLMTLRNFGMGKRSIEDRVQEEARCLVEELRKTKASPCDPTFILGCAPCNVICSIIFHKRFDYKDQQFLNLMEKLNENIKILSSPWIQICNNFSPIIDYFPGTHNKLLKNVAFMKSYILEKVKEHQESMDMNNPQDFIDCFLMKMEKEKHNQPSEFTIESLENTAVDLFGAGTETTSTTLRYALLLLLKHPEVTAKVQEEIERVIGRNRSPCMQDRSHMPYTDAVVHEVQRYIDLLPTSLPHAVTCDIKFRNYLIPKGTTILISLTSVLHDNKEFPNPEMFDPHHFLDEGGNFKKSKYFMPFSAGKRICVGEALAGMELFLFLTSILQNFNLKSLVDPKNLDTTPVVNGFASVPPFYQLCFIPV
CYP2C9 inhib: human CYP2C9 inhibition; CYP2C9 Supersomes, luciferin-H conversion, luminescence; inhibition, % at 5 µM; 96,000 tested, 20% active; P11712;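 active = blocking of liver enzyme CYP2C9 beyond about 50% at 5 µM, limit read from the data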
CYP2C19 inh: inhibitors of human CYP2C19 | P33261 | 96,000 tested, 21% active | CYP2C19 Supersomes, luciferin-H EGE luminescence, 30 min | inhibition, % at 5 µM;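 active = CYP2C19 inhibition above a set limit at 5 µM in the primary screen, cut at about 50% in these data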;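 also: plate controls were negative control wells for no effect and 2.5 mM tranylcypromine positive control for full effect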
Cav32 inh: human Cav3.2 channel inhibition, primary screen; 100,000 tested, 4% active; AID 449739; Cav3.2-expressing cells, Fluo-4 calcium fluorescence FDSS; stronger effect = lower value; O95180; B-score at 10 µM;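 active = single-dose well whose peak fluorescence ratio is a statistical outlier from its plate by either plate-standardised score or position-corrected B-score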
Rev-RRE block: inhibitors of HIV-1 Rev-RRE RNA interaction | Rev peptide-RRE RNA binding, FRET | P05866 | inhibition, % at 8 µM | 97,000 tested, 0.79% active;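 active = inhibition above the screen-wide mean plus 3 SD, cut at about 35% in these data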;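 also: 0% = median DMSO wells and 100% = median Neomycin B control wells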
Target sequence (P05866 whole entry, looked up): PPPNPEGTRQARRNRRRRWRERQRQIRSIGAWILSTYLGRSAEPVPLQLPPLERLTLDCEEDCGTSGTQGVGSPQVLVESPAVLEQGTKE
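Test system – labelled RRE RNA duplex and labelled Rev peptide · Reagent – labelled Rev peptide · Doses – one concentration, 8 µM nominal · Incubation – 5 + 15 min at 25 °C · Signal – FRET fluorescence readout · Read-out basis – % inhibition of FRET ratio versus controls · Control set – DMSO wells as 0% and neomycin B wells as 100% inhibition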
Starred values were filed as active, the others as inactive.

How did Cc1nc2cc(N3CCN(C)CC3)c(NC(=O)Cc3ccccc3)cc2c(=O)n1Cc1ccccc1 do in these assays?
CYP2C19 act: 0.3; CYP2C9 activ: 0.3; CYP2C9 inhib: 67*; CYP2C19 inh: 67*; Cav32 inh: -7.3*; Rev-RRE block: 7

Results for Oc1ccc(Oc2ccc3c(C(F)(F)F)cc(C(F)(F)F)nc3n2)cc1 ?
CYP2C19 act: 1; CYP2C9 activ: 1; CYP2C9 inhib: 2; CYP2C19 inh: 0; Cav32 inh: -6.9*; Rev-RRE block: 15

What do the screens show for `Cc1ccc(N2C(=O)C(Cl)=C(NCCO)C2=O)c(C)c1`?
CYP2C19 act: 0.6; CYP2C9 activ: 1.1; CYP2C9 inhib: -14; CYP2C19 inh: 42; Cav32 inh: -0.28; Rev-RRE block: 4

Results for CCc1nc(SCC(=O)Nc2nc3c(s2)CCCC3)c2ccccc2n1 ?
CYP2C19 act: 1; CYP2C9 activ: 0.8; CYP2C9 inhib: 16; CYP2C19 inh: -3; Cav32 inh: -1.6; Rev-RRE block: 2

Results for O=C(OCC(=O)N1CCN(C(=O)c2ccco2)CC1)c1cc(-c2ccco2)nc2ccccc12 ?
CYP2C19 act: 0.9; CYP2C9 activ: 0.7; CYP2C9 inhib: 28; CYP2C19 inh: 13; Cav32 inh: 1; Rev-RRE block: -9

What do the screens show for `COC(=O)CN1CCN(C(=O)c2ccc(F)cc2)c2ccccc2C1`?
CYP2C19 act: 0.5; CYP2C9 activ: 1; CYP2C9 inhib: 1; CYP2C19 inh: 53*; Cav32 inh: 0.42; Rev-RRE block: -1

Results for CCOc1ccccc1N(CC(=O)Nc1ccccc1C(=O)NCc1ccco1)S(C)(=O)=O ?
CYP2C19 act: 0.1; CYP2C9 activ: 0.1; CYP2C9 inhib: 86*; CYP2C19 inh: 86*; Cav32 inh: 0.48; Rev-RRE block: 5

How did CCOc1cc(CNc2ccc3c(c2)OCCO3)cc(Br)c1OC do in these assays?
CYP2C19 act: 0.1; CYP2C9 activ: 0.2; CYP2C9 inhib: 84*; CYP2C19 inh: 94*; Cav32 inh: -3.7; Rev-RRE block: -6

Results for CCn1c(=O)c(C(=O)CN2CCCc3ccccc32)c(N)n(Cc2ccccc2)c1=O ?
CYP2C19 act: 0.2; CYP2C9 activ: 0.1; CYP2C9 inhib: 93*; CYP2C19 inh: 81*; Cav32 inh: -6.1*

What do the screens show for `O=C(CN1C(=O)CSC1=O)Nc1ccc(F)c(F)c1F`?
CYP2C19 act: 0.9; CYP2C9 activ: 0.9; CYP2C9 inhib: 11; CYP2C19 inh: 10; Cav32 inh: -0.068; Rev-RRE block: 4

What do the screens show for `CCn1cc([N+](=O)[O-])c(C(=O)Nc2c(C)nn(Cc3c(F)c(F)c(F)c(F)c3F)c2C)n1`?
CYP2C19 act: 0.9; CYP2C9 activ: 0.9; CYP2C9 inhib: 7; CYP2C19 inh: 8; Cav32 inh: -3.6; Rev-RRE block: 0

What do the screens show for `CCCCOC(=O)Sc1nc2ccccc2o1`?
CYP2C19 act: 0.4; CYP2C9 activ: 0.5; CYP2C9 inhib: 52*; CYP2C19 inh: 58*; Cav32 inh: 0.053; Rev-RRE block: 6

What do the screens show for `COc1cccc(N2CCN(C3CC(=O)N(c4ccc(Cl)c(Cl)c4)C3=O)CC2)c1` (stereo unspecified)?
CYP2C19 act: 0.9; CYP2C9 activ: 0.9; CYP2C9 inhib: 9; CYP2C19 inh: 9; Cav32 inh: -6.4*; Rev-RRE block: 1

Results for Cn1c(CSc2nc3ccccc3s2)nnc1SCC(=O)NCCCN1CCOCC1 ?
Cav32 inh: 0.86; Rev-RRE block: 1

How did COc1ccc(NC(=O)C2CCN(S(=O)(=O)c3cccc4cccnc34)CC2)cc1 do in these assays?
CYP2C19 act: 0.9; CYP2C9 activ: 1.5; CYP2C9 inhib: -53; CYP2C19 inh: 9; Cav32 inh: -0.52; Rev-RRE block: 6

How did COC(=O)c1ccc(CSc2ncnc3c2nnn3-c2ccc(F)cc2)o1 do in these assays?
CYP2C19 act: 0.9; CYP2C9 activ: 1; CYP2C9 inhib: 5; CYP2C19 inh: 9; Cav32 inh: 1.2; Rev-RRE block: 0

What do the screens show for `Cc1ccccc1-c1nc(CN2CCCC(C(=O)NCc3cccnc3)C2)c(C)o1` (stereo unspecified)?
CYP2C19 act: 1; CYP2C9 activ: 1; CYP2C9 inhib: 0; CYP2C19 inh: 5; Cav32 inh: 2.2; Rev-RRE block: 2

How did COc1ccc(NCc2nnc(SCC(=O)Nc3cccc(C)c3)o2)cc1 do in these assays?
CYP2C19 act: 0.3; CYP2C9 activ: 0.4; CYP2C9 inhib: 59*; CYP2C19 inh: 72*; Cav32 inh: -1.6; Rev-RRE block: 0

How did Cc1ccc(/C=C/C(=O)C2C(=O)c3ccccc3C2=O)cc1 do in these assays?
CYP2C19 act: 1.1; CYP2C9 activ: 0; CYP2C9 inhib: 99*; CYP2C19 inh: -6; Cav32 inh: 0.28; Rev-RRE block: -3

How did Cc1csc(NC(=O)CCCSc2nc3ccccc3s2)n1 do in these assays?
CYP2C19 act: 0.1; CYP2C9 activ: 0.5; CYP2C9 inhib: 52*; CYP2C19 inh: 88*; Cav32 inh: -3; Rev-RRE block: 14

What do the screens show for `O=C(CSc1nc2ccccc2[nH]1)NCCN1CCCCC1`?
CYP2C19 act: 1.1; CYP2C9 activ: 1; CYP2C9 inhib: 4; CYP2C19 inh: -5; Cav32 inh: -0.83; Rev-RRE block: 1

How did COc1ccc(-c2nc(NC(=O)C3CCN(c4nc5ccccc5o4)CC3)sc2C)cc1 do in these assays?
CYP2C19 act: 0.7; CYP2C9 activ: 0.5; CYP2C9 inhib: 51*; CYP2C19 inh: 29; Cav32 inh: -2.6; Rev-RRE block: 1

What do the screens show for `CCN(CC)C(=O)CSc1nnc(-c2ccccc2)n1-c1ccccc1`?
CYP2C19 act: 0.6; CYP2C9 activ: 0.6; CYP2C9 inhib: 39; CYP2C19 inh: 45; Cav32 inh: -0.034; Rev-RRE block: -4

Results for CC1(C)CC2CC(C)(CN2C(=O)Cc2ccccc2)C1 (stereo unspecified) ?
Cav32 inh: -2.4; Rev-RRE block: 3

How did Cn1c(=O)c2c(nc(SCC(=O)N(C3CCCCC3)C3CCCCC3)n2C)n(C)c1=O do in these assays?
Rev-RRE block: 4

Results for CSC1=C(C#N)C(c2ccc(Cl)cc2)C2=C(CC(C)(C)CC2=O)N1 (stereo unspecified) ?
CYP2C19 act: 0.8; CYP2C9 activ: 0.3; CYP2C9 inhib: 65*; CYP2C19 inh: 24; Cav32 inh: -1.4

Results for CC(C)OCCCNC(=O)Cn1nc(-c2ccccc2)ccc1=O ?
CYP2C19 act: 1.1; CYP2C9 activ: 1.1; CYP2C9 inhib: -8; CYP2C19 inh: -15; Cav32 inh: -0.59; Rev-RRE block: -1

Results for CCc1nnc(NC(=O)C2Cc3ccccc3CN2S(=O)(=O)c2ccc(C)cc2)s1 (stereo unspecified) ?
CYP2C19 act: 0; CYP2C9 activ: 0.4; CYP2C9 inhib: 64*; CYP2C19 inh: 99*; Cav32 inh: -2.9; Rev-RRE block: 13

Results for C=CCN1C(=O)C(CC(=O)Nc2ccccc2)SC1=Nc1c(C)n(C)n(-c2ccccc2)c1=O (stereo unspecified) ?
CYP2C19 act: 0.7; CYP2C9 activ: 0.6; CYP2C9 inhib: 41; CYP2C19 inh: 26; Cav32 inh: 0.43; Rev-RRE block: 0

From PubChem
